Target: Sodium-dependent dopamine transporter (Homo sapiens, UniProt Q01959)
Experiment: Inhibition of human DAT expressed in COS1 cells
Assay type: cell-based, COS-1
Details: read-out: -Log Ki (converted)
Outline: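 COS-1 cells stably transfected with hDAT (pIRES, Blasticidin selection), grown in DMEM/10% FCS at 37 °C, 5% CO2. Membranes homogenized in 150 mM NaCl/50 mM Tris/20 mM EDTA, resuspended in PBSCM.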

Sequence of Sodium-dependent dopamine transporter (Q01959 whole entry): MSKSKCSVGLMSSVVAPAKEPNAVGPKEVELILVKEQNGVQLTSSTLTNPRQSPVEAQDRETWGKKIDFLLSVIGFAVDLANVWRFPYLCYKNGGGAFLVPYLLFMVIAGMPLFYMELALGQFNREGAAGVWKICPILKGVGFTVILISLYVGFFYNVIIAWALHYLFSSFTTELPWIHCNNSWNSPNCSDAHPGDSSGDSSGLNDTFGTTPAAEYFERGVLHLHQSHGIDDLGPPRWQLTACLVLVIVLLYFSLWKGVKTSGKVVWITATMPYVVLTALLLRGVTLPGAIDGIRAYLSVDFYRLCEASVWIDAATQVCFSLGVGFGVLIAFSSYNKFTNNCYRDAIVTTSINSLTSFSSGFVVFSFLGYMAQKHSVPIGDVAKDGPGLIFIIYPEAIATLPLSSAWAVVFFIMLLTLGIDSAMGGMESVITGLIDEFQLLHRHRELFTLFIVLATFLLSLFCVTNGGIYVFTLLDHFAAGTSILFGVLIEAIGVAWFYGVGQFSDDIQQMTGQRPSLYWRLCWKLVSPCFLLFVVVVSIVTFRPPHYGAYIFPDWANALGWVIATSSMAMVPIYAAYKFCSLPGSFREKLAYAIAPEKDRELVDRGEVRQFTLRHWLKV

Question: How did the Ki turn out when `COC(=O)C1=C(c2cccc(Cl)c2)CCCC1` was run?
Answer: The Ki was 117 µM.

Question: For `COC(=O)C1=C(c2ccc3ccccc3c2)CCCC1`, which Ki is on record?
Answer: The Ki was 11.7 µM.

Question: `COC(=O)C1=C(c2cccc(Cl)c2)CCC1` was tested. Which Ki did it give?
Answer: The Ki was 34.7 µM.

Question: For `COC(=O)C1=C(c2ccc(C(C)=O)cc2)CCC1`, which Ki is on record?
Answer: Its Ki is 331 µM.

Question: For `COC(=O)C1=C(c2ccc(Cl)cc2)C2CCC1N2` (stereo unspecified), which Ki is on record?
Answer: Its Ki is 26.9 µM.

Question: Which Ki does the source give for `COC(=O)C1=C(c2ccc(Cl)cc2)C2CCC1O2` (stereo unspecified) here?
Answer: Its Ki is 18.2 µM.

Question: With `COC(=O)C1=C(c2ccc3ccccc3c2)C2CCC1N2` (stereo unspecified) as the molecule, how does the Ki read?
Answer: Its Ki is 1.74 µM.

Question: `COC(=O)C1=C(c2ccc(-c3ccccc3)cc2)C2CCC1C2` (stereo unspecified) was tested. Which Ki did it give?
Answer: Its Ki is 603 µM.

Question: How did the Ki turn out when `COC(=O)C1=C(c2ccc(Cl)c(Cl)c2)C2CCC1C2` (stereo unspecified) was run?
Answer: The Ki was 6.76 µM.

Question: How did the Ki turn out when `COC(=O)C1=C(c2cccc(Cl)c2Cl)C2CCC1C2` (stereo unspecified) was run?
Answer: Its Ki is 14.8 µM.

Question: How did the Ki turn out when `COC(=O)C1=C(c2cccc(Cl)c2)C2CCC1N2` (stereo unspecified) was run?
Answer: Its Ki is 33.9 µM.

Question: Which Ki does the source give for `COC(=O)C1=C(c2ccc(Cl)c(Cl)c2)CCC1` here?
Answer: The Ki was 1.95 µM.

Question: With `COC(=O)C1=C(c2ccc(-c3ccccc3)cc2)C2CCC1N2` (stereo unspecified) as the molecule, how does the Ki read?
Answer: Its Ki is 24.5 µM.

Question: With `COC(=O)C1=C(c2ccc3ccccc3c2)C2CCC1C2` (stereo unspecified) as the molecule, how does the Ki read?
Answer: Its Ki is 4.27 µM.

Question: With `COC(=O)C1=C(c2ccc(Cl)cc2Cl)C2CCC1C2` (stereo unspecified) as the molecule, how does the Ki read?
Answer: The Ki was 22.9 µM.

Question: Which Ki does the source give for `COC(=O)C1=C(c2cccc(Cl)c2)C2CCC1C2` (stereo unspecified) here?
Answer: Its Ki is 105 µM.

Question: `COC(=O)C1=C(c2ccccc2)C2CCC1N2` (stereo unspecified) was tested. Which Ki did it give?
Answer: Its Ki is 447 µM.

Question: For `COC(=O)C1=C(c2ccc3ccccc3c2)CCC1`, which Ki is on record?
Answer: The Ki was 4.17 µM.

Question: For `COC(=O)C1=C(c2ccc(Cl)c(Cl)c2)C2CCC1N2` (stereo unspecified), which Ki is on record?
Answer: The Ki was 1.1 µM.

Question: How did the Ki turn out when `COC(=O)C1=C(c2ccccc2)C2CCC1C2` (stereo unspecified) was run?
Answer: Its Ki is 646 µM.

Question: How did the Ki turn out when `COC(=O)C1=C(c2ccc(Cl)cc2)C2CCC1C2` (stereo unspecified) was run?
Answer: Its Ki is 25.1 µM.

Question: How did the Ki turn out when `COC(=O)C1=C(c2ccccc2Cl)C2CCC1C2` (stereo unspecified) was run?
Answer: The Ki was 372 µM.

Same assay, conditions: read-out: Ki

Question: How did the Ki turn out when `COC(=O)C1=C(c2cc(C)c(C)cc2C)C2CCC1C2` (stereo unspecified) was run?
Answer: Its Ki is 32.2 µM.

Question: How did the Ki turn out when `COC(=O)C1=C(c2cccc([N+](=O)[O-])c2)C2CCC1N2` (stereo unspecified) was run?
Answer: The Ki was 232 µM.

Question: How did the Ki turn out when `COC(=O)C1=C(c2ccc(C)c(F)c2)C2CCC1C2` (stereo unspecified) was run?
Answer: The Ki was 56 µM.

Question: Which Ki does the source give for `COC(=O)C1=C(c2ccc([N+](=O)[O-])cc2)C2CCC1N2` (stereo unspecified) here?
Answer: Its Ki is 67.9 µM.

— ChEMBL document CHEMBL1149591, “QSAR studies and pharmacophore identification for arylsubstituted cycloalkenecarboxylic acid methyl esters with affinity for the human dopamine transporter” (Bioorg Med Chem, 2007)
